Active and inactive are the calls of the source. The rule behind the calls is not given here.

The species named for one series is Homo sapiens. Conditions: at 1 µM.
Series [1] relates to U-937. The series is described as follows: Induction of apoptosis in p53 null human U937 cells at 0.25 to 2 uM after 24 hrs by annexin V-FITC/PI staining based flow cytometry. Format: functional, cell-based. An outline of the steps:
(§1)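 Cells treated 24 h, single agents or SAHA+PL at 1:1 (each drug at the stated concentration). Annexin V-FITC/PI kit staining, then flow cytometry, reported as % Annexin V+ cells. Three independent experiments in triplicate, with data from one representative experiment. DMSO <0.1% vehicle control.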

Series [2] concerns U-937. Nature of the series: Induction of apoptosis in p53 null human U937 cells at 2 uM preincubated with NAC for 3 hrs followed by compound addition measured after 24 hrs by annexin V-FITC/PI staining based flow cytometry. Format: functional, cell-based. The essentials:
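U937 cells preincubated 3 h with 3 mM NAC or vehicle and washed with PBS to remove excess NAC. Then drug alone or with SAHA for 24 h. Apoptosis scored as % Annexin V+ by Annexin V-FITC/PI flow cytometry; vehicle DMSO < 0.1% v/v.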
In general terms: A flow cytometer gives signals particle by particle.

In series [3] the test system is U-937. The series is described as follows: Induction of cell death in p53 null human U937 cells at 1 to 4 uM after 24 hrs by annexin V-FITC/PI staining based flow cytometry. Format: functional. An outline of the steps: (§2)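 Human U937 AML cells (p53 null) in RPMI 1640 with 10% FBS, 2 mM L-glutamine, penicillin/streptomycin, 37 °C, 5% CO2. Exposed 24 h to compound alone or with SAHA; vehicle DMSO < 0.1% v/v. Annexin V-FITC/PI staining and flow cytometry, reported as % Annexin V+ cells. Three independent experiments in triplicate; one representative shown. EC50 taken as concentration giving 50% Annexin V+ cells versus vehicle.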

Series [4] can be described thus: Antiproliferative activity against human CMS cells after 72 hrs by MTT assay. It counts as functional, cell-based. An outline of the steps:
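AML cell lines grown in RPMI 1640 with 10% FBS (20% for MOLM-13), 2 mM L-glutamine and penicillin/streptomycin at 37 °C, 5% CO2. Ara-C-resistant HL-60 and CMK sublines came from stepwise cytarabine selection and were kept in 600 nM or 300 nM cytarabine respectively. Cells were treated 72 h. MTT 0.05 mg/mL, 3 h at 37 °C, DMSO solubilization, absorbance at 570 nm. IC50 given ± SEM.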
Background: Tetrazolium assays rely on reduction of a dye to a coloured formazan, in cell work by metabolically active cells.

In a further series the test system is MCF-10A. The series is described as follows: Cytotoxicity against human MCF10A cells assessed as decrease in cell viability at 0.5 to 5 uM after 24 hrs by MTT assay. It counts as cell-based. An outline of the steps:
(§3)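 MCF-10A (DMEM/F12, 5% horse serum, hydrocortisone, cholera toxin, insulin, EGF) and U937 (RPMI 1640, 10% FBS) were exposed to 0.5–5 μM, alone or PL+SAHA 1:1, for 24 h. MTT 0.05 mg/mL, 3 h at 37 °C, DMSO solubilization, A570. Viability given as mean ± SD of four to six independent experiments. DMSO <0.1% vehicle control.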

Series [5] deals with U-937. Nature of the series: Induction of apoptosis in p53 null human U937 cells at 2 uM after 24 hrs by annexin V-FITC/PI staining based flow cytometry. It counts as functional. An outline of the steps: as §2
The test system of series [6] is U-937. Nature of the series: Induction of DNA damage in p53 null human U937 cells at 2 uM after 20 hrs by SYBR gold staining based alkaline comet assay. Format: functional, cell-based. The essentials:
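U937 cells treated 20 h with SAHA and PL alone or combined (16 h for hybrids). Alkaline single-cell gel electrophoresis, SYBR Gold staining, microscopy. Median % DNA in tail from 4 replicate gels ± s.e.m.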

Series [7] deals with U-937. The series is described as follows: Cytotoxicity against p53 null human U937 cells assessed as decrease in cell viability at 0.5 to 5 uM after 24 hrs by MTT assay. It counts as functional, cell-based. An outline of the steps:
as §3

The subject of series [8] is U-937. The series is described as follows: Induction of apoptosis in p53 null human U937 cells assessed as PARP-1 cleavage at 0.25 to 0.5 uM after 24 hrs by Western blot analysis. Format: functional, cell-based. An outline of the steps: (§4)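 U937 cells exposed for 24 h. Lysates with protease/phosphatase inhibitors were separated by SDS-PAGE, transferred to PVDF and probed for PARP and cleaved caspase-3, with β-actin as loading control.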
On the technique in general: Immunoblotting shows a protein as a band on a membrane.

Series [9] in a line: Chemical stability of the compound in pH 7.4 phosphate buffer at 50 uM incubated up to 4 hrs in absence of GSH by HPLC analysis. It counts as physicochemical. Conditions: pH 7.4, 4 h. The essentials: (§5)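 Compound at 50 μM incubated with or without 5 mM GSH in phosphate buffer pH 7.4 at 37 °C for up to 4 h. Mixtures analysed by HPLC with water/0.1% formic acid/10% methanol versus 0.1% formic acid in acetonitrile, 0.5 mL/min, 10–80% B gradient over 18 min.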

The test system of series [10] is AML. Nature of the series: Induction of apoptosis in patient derived AML cells assessed as PARP-1 cleavage at 0.25 to 2 uM after 24 hrs by Western blot analysis. The note with it: Homo sapiens. It counts as functional, cell-based. The essentials: (§6)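 Primary AML patient cells, Ficoll-Hypaque purified and grown in RPMI 1640/20% FBS with ITS and 5637 supernatant. Exposed 24 h; whole-cell lysates prepared with protease/phosphatase inhibitors, run on SDS-PAGE, blotted to PVDF and probed for PARP and cleaved caspase-3.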

The test system of series [11] is AML. Nature of the series: Induction of apoptosis in patient derived AML cells assessed as caspase 3 cleavage at 0.25 to 2 uM after 24 hrs by Western blot analysis. It counts as functional, cell-based. The note with it: Homo sapiens. An outline of the steps: as §6
The test system of series [12] is U-937. Nature of the series: Induction of apoptosis in p53 null human U937 cells at 0.25 to 0.5 uM preincubated with NAC for 3 hrs followed by compound addition measured after 24 hrs by annexin V-FITC/PI staining based flow cytometry. It counts as functional, cell-based. The essentials:
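U937 cells preincubated 3 h with 3 mM NAC or vehicle, washed with PBS, then drug-treated 24 h. Annexin V-FITC/PI staining by flow cytometry, reported as % Annexin V+.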

Series [13] is described as follows: Chemical stability of the compound in pH 7.4 phosphate buffer at 50 uM incubated up to 4 hrs in presence of GSH by HPLC analysis. Format: physicochemical. The note with it: pH 7.4, 4 h. The essentials: as §5
Series [14] deals with U-937. Nature of the series: Induction of apoptosis in p53 null human U937 cells at 0.25 uM after 24 hrs by annexin V-FITC/PI staining based flow cytometry. Format: functional. An outline of the steps: as §1
In series [15] the test system is U-937. The series is described as follows: Induction of apoptosis in p53 null human U937 cells assessed as caspase 3 cleavage at 0.25 to 0.5 uM after 24 hrs by Western blot analysis. It counts as functional, cell-based. The essentials: as §4
For series [16], the system named is U-937. The series is described as follows: Induction of apoptosis in p53 null human U937 cells at 1 uM after 24 hrs by annexin V-FITC/PI staining based flow cytometry. Format: functional. An outline of the steps: as §1
The subject of series [17] is AML. The series is described as follows: Induction of apoptosis in patient derived AML-92 cells after 24 hrs by annexin V-FITC/PI staining based flow cytometry. It counts as functional, cell-based. Conditions: Homo sapiens. An outline of the steps:
(§7)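 Primary AML samples purified by Ficoll-Hypaque density centrifugation and cultured in RPMI 1640 with 20% FBS, ITS and 20% 5637 bladder cancer cell supernatant as a GM-CSF source. Treated 24 h, then Annexin V-FITC/PI flow cytometry as % Annexin V+. Single experiment in triplicate.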

Series [18] deals with U-937. The series is described as follows: Induction of apoptosis in p53 null human U937 cells at 0.5 uM after 24 hrs by annexin V-FITC/PI staining based flow cytometry. Format: functional. The essentials:
as §1

Series [19] concerns AML. The series is described as follows: Induction of apoptosis in patient derived AML-91 cells after 24 hrs by annexin V-FITC/PI staining based flow cytometry. Format: functional, cell-based. The note with it: Homo sapiens. The essentials: as §7

On to `COc1cc(/C=C/C(=O)N2CCC(C)=CC2=O)cc(OC)c1OCCCCCCC(=O)NO`, for which, in the series filed under Homo sapiens, the inhibition entry was “Active”. For the same molecule, the result in the series on U-937 [1] was inactive.
With `O=C(CCCCCCC(=O)Nc1ccccc1)NO` [VORINOSTAT], the outcome in the series on U-937 [2] and in the series with U-937 [6] was inactive. The outcome with U-937 [3] was Active. Also, half-maximal inhibition in series [4] (IC50) required 1020 nM. Further, the Activity result is “Non-Toxic” with MCF-10A and 25% with U-937 [5].
In the case of `COC(=O)CCCCCCOc1c(OC)cc(/C=C/C(=O)N2CCC=CC2=O)cc1OC`, the inhibition entry in the series filed under Homo sapiens is “inactive”. Moreover, in the series with U-937 [1], the result was inactive.
As to `COc1cc(/C=C/C(=O)N2CCCCC2=O)cc(OC)c1OCCCCCCC(=O)NO`, the inhibition result in the series listed under Homo sapiens was “Active”. In addition, the outcome in the series with U-937 [1] was inactive.
Regarding `COc1cc(C(=O)N2CCC=CC2=O)cc(OC)c1OCCCCCCC(=O)NO`, the Activity entry with MCF-10A was “Non-Toxic”; with U-937 [5], 40%. The inhibition entry in the series filed under Homo sapiens is “Active”. Besides, the outcome with U-937 [7] was Active.
Turning to `COc1cc(/C=C/C(=O)N2CCC=C(Cl)C2=O)cc(OC)c1OCCCCCCC(=O)NO`, the result with U-937 [8], in the series with AML [10], in the series with AML [11], in the series on U-937 [15] and in the series on U-937 [7] was Active. Moreover, the values for the Stability entry in [9] and in series [13] were “Stable” and “Unstable”, respectively. For the same molecule, the result in the series on U-937 [12] was inactive. The Activity was 29.9% with U-937 [14]; “Toxic” with MCF-10A; 88% in the series on U-937 [16]; “Dose-dependent effect” with AML [17]; 100% with U-937 [5]; 49.2% in the series with U-937 [18]. Moreover, the Activity result in the series with AML [19] was “Dose-dependent effect”. For the same molecule, the inhibition result in the series filed under Homo sapiens is “Active”.
Regarding `COc1cc(C(=O)N2CCC=C(Cl)C2=O)cc(OC)c1OCCCCCCC(=O)NO`, the Stability result in series [13] is reported as “Unstable”. Moreover, the results for the Activity entry with MCF-10A and in the series with U-937 [5] were “Non-Toxic” and 40%, respectively. Further, the inhibition entry in the series filed under Homo sapiens is “Active”. The outcome in the series with U-937 [7] was Active.
In turn, `COC(=O)CCCCCCOc1c(OC)cc(/C=C/C(=O)N2CCC=C(Cl)C2=O)cc1OC` displayed an Activity in the series on U-937 [16] of 29.7%. Moreover, in the series listed under Homo sapiens, the inhibition result is “inactive”.

As usually defined, the IC50 is the point on the concentration scale where inhibition reaches its midpoint. High values mean weaker potency in that assay, low ones greater potency in that assay.

Values taken from ChEMBL document CHEMBL4000155, “Synthesis and Antileukemic Activities of Piperlongumine and HDAC Inhibitor Hybrids against Acute Myeloid Leukemia Cells” (J Med Chem, 2016).
